This note sets out measurements from ChEMBL document CHEMBL4196187, “Peloruside E (22-Norpeloruside A), a Pelorusane Macrolide from the New Zealand Marine Sponge Mycale hentscheli, Retains Microtubule-Stabilizing Properties” (J Nat Prod, 2018).

The test system of test [1] is HL-60. The experiment in a line: Cell cycle arrest in human HL60 cells assessed as accumulation at S phase at 1500 nM after 18 hrs by propidium iodide staining based flow cytometry (reference value: 20%). The test is classed as functional.
Test [2] deals with HL-60. The experiment in a line: Cell cycle arrest in human HL60 cells assessed as accumulation at G2/M phase at 1500 nM after 18 hrs by propidium iodide staining based flow cytometry (reference value: 19%). In kind it is functional.
The test system of test [3] is HL-60. The experiment in a line: Cell cycle arrest in human HL60 cells assessed as accumulation at G1 phase at 300 nM after 18 hrs by propidium iodide staining based flow cytometry (reference value: 62%). The test is classed as functional.
Test [4] relates to HL-60. The experiment in a line: Cell cycle arrest in human HL60 cells assessed as accumulation at G1 phase at 1500 nM after 18 hrs by propidium iodide staining based flow cytometry (reference value: 62%). In kind it is functional.
Test [5] deals with HL-60. The experiment in a line: Growth inhibition of human HL60 cells after 48 hrs by MTT assay. The note with it: HL-60, 48 h. In kind it is functional, cell-based. The essentials:
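Human promyelocytic leukemia HL-60 cells; MTT cell proliferation read-out after 48 h incubation. IC50 derived from n = 3 replicates, reported as SEM.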

Test [6] deals with HL-60. The experiment in a line: Cell cycle arrest in human HL60 cells assessed as accumulation at G2/M phase at 300 nM after 18 hrs by propidium iodide staining based flow cytometry (reference value: 19%). In kind it is functional.
The subject of test [7] is HL-60. The experiment in a line: Cell cycle arrest in human HL60 cells assessed as accumulation at S phase at 300 nM after 18 hrs by propidium iodide staining based flow cytometry (reference value: 20%). In kind it is functional.
Test [8] concerns HL-60. The experiment in a line: Cell cycle arrest in human HL60 cells assessed as accumulation at S phase at 1000 nM after 18 hrs by propidium iodide staining based flow cytometry (reference value: 20%). The test is classed as functional.
Another test is filed under the species Sus scrofa. The experiment in a line: Induction of porcine brain tubulin polymerization at 2.8 uM measured at 1 min interval over 100 mins by fluorescence assay.
Test [9] relates to HL-60. The experiment in a line: Cell cycle arrest in human HL60 cells assessed as accumulation at G2/M phase at 1000 nM after 18 hrs by propidium iodide staining based flow cytometry (reference value: 19%). In kind it is functional.
The test system of test [10] is HL-60. The experiment in a line: Cell cycle arrest in human HL60 cells assessed as accumulation at G1 phase at 1000 nM after 18 hrs by propidium iodide staining based flow cytometry (reference value: 62%). In kind it is functional.
Test [11] concerns HL-60. The experiment in a line: Cell cycle arrest in human HL60 cells assessed as accumulation at S phase at 500 nM after 18 hrs by propidium iodide staining based flow cytometry (reference value: 20%). The test is classed as functional.
In test [12] the test system is HL-60. The experiment in a line: Cell cycle arrest in human HL60 cells assessed as accumulation at G1 phase at 500 nM after 18 hrs by propidium iodide staining based flow cytometry (reference value: 62%). In kind it is functional.
The subject of test [13] is HL-60. The experiment in a line: Cell cycle arrest in human HL60 cells assessed as accumulation at G2/M phase at 500 nM after 18 hrs by propidium iodide staining based flow cytometry (reference value: 19%). In kind it is functional.
Test [14] concerns HL-60. The experiment in a line: Cell cycle arrest in human HL60 cells assessed as accumulation at G1 phase at 100 nM after 18 hrs by propidium iodide staining based flow cytometry (reference value: 62%). In kind it is functional.
Test [15] relates to HL-60. The experiment in a line: Cell cycle arrest in human HL60 cells assessed as accumulation at S phase at 100 nM after 18 hrs by propidium iodide staining based flow cytometry (reference value: 20%). The test is classed as functional.
Test [16] concerns HL-60. The experiment in a line: Cell cycle arrest in human HL60 cells assessed as accumulation at G2/M phase at 100 nM after 18 hrs by propidium iodide staining based flow cytometry (reference value: 19%). The test is classed as functional.

Active and inactive are the calls of the source. The rule behind the calls is not given here.

Take `CC[C@H](/C=C(/C)[C@@H]1C[C@@H](OC)C[C@H](O)[C@@H](C)[C@@]2(O)O[C@@H](C[C@@H](OC)[C@H](O)C(=O)O1)C[C@@H](OC)[C@H]2O)CO`: the Activity in the test on HL-60 [1] was 23%; in the test with HL-60 [2], 49%; in the test with HL-60 [3], 38%; in the test on HL-60 [4], 29%; with HL-60 [6], 39%; in the test on HL-60 [7], 22%. The compound further returned an IC50 with HL-60 [5] of 90 nM.

In the case of `CC(=O)O[C@H]1C(=O)[C@@]2(C)[C@H]([C@H](OC(=O)c3ccccc3)[C@]3(O)C[C@H](OC(=O)[C@H](O)[C@@H](NC(=O)c4ccccc4)c4ccccc4)C(C)=C1C3(C)C)[C@]1(OC(C)=O)CO[C@@H]1C[C@@H]2O` [PACLITAXEL], the Activity in the test on HL-60 [8] is 19%; with HL-60 [9], 53%; in the test on HL-60 [10], 28%. Further, the induction entry in the test filed under Sus scrofa is “Active”.

As for `CC[C@H](/C=C(/C)[C@@H]1C[C@@H](OC)C[C@H](O)C(C)(C)[C@@]2(O)O[C@@H](C[C@@H](OC)[C@H](O)C(=O)O1)C[C@@H](OC)[C@H]2O)CO`, the Activity was found to be 23% in the test with HL-60 [11]; 30% in the test on HL-60 [12]; 47% in the test on HL-60 [13]; 27% in the test with HL-60 [14]; 23% in the test with HL-60 [15]; 50% in the test with HL-60 [16]. Also, the induction entry in the test filed under Sus scrofa was “Active”. In addition, the IC50 in the test on HL-60 [5] stood at 19 nM.
